Laboratory results from ChEMBL document CHEMBL5154790 (J Med Chem, 2022).
Activity calls are given as the source filed them. The calls are words filed in the database; no cut-off is given here.

Columns and labels:
[1] = Cytotoxicity against human SH-SY5Y cells assessed as reduction in cell viability incubated for 24 hrs by propidium iodide staining based fluorescence analysis; type: toxicity; details: read-out: LD50
[2] = biological target: Cholinesterase (Homo sapiens) (UniProt P06276); assay: Inhibition of human recombinant BChE at 100 uM using butyrylthiocholine iodide as substrate preincubated for 20 mins followed by substrate addition and measured every 240 sec by Ellman's method relative to control
Chain of Cholinesterase (Homo sapiens) (P06276 whole entry): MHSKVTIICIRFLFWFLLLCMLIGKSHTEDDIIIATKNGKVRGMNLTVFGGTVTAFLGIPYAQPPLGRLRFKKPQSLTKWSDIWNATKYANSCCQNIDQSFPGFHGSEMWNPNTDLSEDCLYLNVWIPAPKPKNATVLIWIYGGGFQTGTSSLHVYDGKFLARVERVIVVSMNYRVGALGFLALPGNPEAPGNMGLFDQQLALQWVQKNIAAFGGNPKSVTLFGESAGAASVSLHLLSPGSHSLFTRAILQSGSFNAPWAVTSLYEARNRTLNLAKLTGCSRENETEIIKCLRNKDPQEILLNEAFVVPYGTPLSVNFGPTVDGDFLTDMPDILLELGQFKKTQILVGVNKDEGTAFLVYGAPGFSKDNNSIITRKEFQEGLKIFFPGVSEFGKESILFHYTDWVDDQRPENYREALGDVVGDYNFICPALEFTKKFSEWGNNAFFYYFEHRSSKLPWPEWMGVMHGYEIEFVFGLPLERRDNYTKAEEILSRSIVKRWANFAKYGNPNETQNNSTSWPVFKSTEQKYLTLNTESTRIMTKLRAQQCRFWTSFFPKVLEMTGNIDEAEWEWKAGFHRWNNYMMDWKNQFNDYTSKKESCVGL

Mus musculus [3] = assay: Antialzheimer activity against SAMP8 mouse assessed as decrease in hippocampal sAPPbeta levels at 2 mg/kg, po measured after 4 weeks by Western blot analysis; type: functional, organism-based
How it was run: (§1)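 SAMP8 mice received oral dosing daily for 4 weeks at 2 mg kg⁻¹ day⁻¹, with vehicle-treated SAMP8 mice as controls. Hippocampal protein levels were expressed relative to the SAMP8 control group, set to 100%; for tau this is the p-Tau (Ser396 and Ser404) ratio. Values are mean ± SEM, tested against control.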

Mus musculus [4] = assay: Cognitive enhancing effect in SAMP8 mouse assessed as improvement of short term memory by measuring discrimination index at 2 mg/kg, po administered for 4 weeks by novel object recognition test; type: functional, organism-based
How it was run: (§2)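 SAMP8 mice were dosed orally once daily for 4 weeks at 2 mg kg⁻¹ day⁻¹; controls received vehicle. In the novel object recognition test, a familiarization phase preceded testing for short-term and long-term working memory. The discrimination index scores the ability to distinguish a known from a new object. Values are mean ± SEM.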

Mus musculus [5] = assay: Antialzheimer activity against SAMP8 mouse assessed as increase in hippocampal sAPPalpha levels at 2 mg/kg, po measured after 4 weeks by Western blot analysis; type: functional, organism-based; how it was run: as §1
Mus musculus [6] = assay: Antineuroinflammatory activity in SAMP8 mouse assessed as decrease in Gfap gene expression hippocampus tissue at 2 mg/kg, po measured after 4 weeks by RT-PCR analysis; type: functional, organism-based
How it was run: (§3)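 Hippocampal gene expression was measured by real-time PCR in SAMP8 mice after daily oral treatment for 4 weeks (2 mg kg⁻¹ day⁻¹), compared with vehicle-treated SAMP8 controls. Values are mean ± SEM.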

Mus musculus [7] = assay: Antineuroinflammatory activity in SAMP8 mouse assessed as decrease in NFkappaB protein expression hippocampus tissue at 2 mg/kg, po measured after 4 weeks by Western blot analysis; type: functional, organism-based; how it was run: as §1
Mus musculus [8] = assay: Antineuroinflammatory activity in SAMP8 mouse assessed as decrease in IL-1beta gene expression hippocampus tissue at 2 mg/kg, po measured after 4 weeks by RT-PCR analysis; type: functional, organism-based; how it was run: as §3
Mus musculus [9] = assay: Cognitive enhancement effect […] of SAMP8 mouse assessed as increase in novelty discrimination index at 2 mg/kg, po administered 4 weeks by Novel object recognition test; type: functional, organism-based; how it was run: as §2
Mus musculus [10] = assay: Antineuroinflammatory activity in SAMP8 mouse assessed as decrease in IL-6 gene expression hippocampus tissue at 2 mg/kg, po measured after 4 weeks by RT-PCR analysis; type: functional, organism-based; how it was run: as §3
Mus musculus [11] = assay: Antialzheimer activity against SAMP8 mouse assessed as reduction in tau phosphorylation ar Ser396 residue at 2 mg/kg, po measured after 4 weeks by Western blot analysis; type: functional, organism-based; how it was run: as §1
Mus musculus [12] = assay: Cognitive enhancing effect in SAMP8 mouse assessed as improvement of long term memory by measuring increased discrimination index at 2 mg/kg, po administered for 4 weeks by novel object recognition test; type: functional, organism-based; how it was run: as §2
Mus musculus [13] = assay: Antineuroinflammatory activity in SAMP8 mouse assessed as increase in synaptophysin expression in hippocampus tissue at 2 mg/kg, po measured after 4 weeks by Western blot analysis; type: functional, organism-based; how it was run: as §1

Q: With O=C(Nc1ccc(OC(F)(F)F)cc1)NC1CCN(C(=O)CCCNc2c3c(nc4cc(Cl)ccc24)CCCC3)CC1 as the compound, how does the CC50 at 24 h [1] read?
A: > 100 µM

Q: Which CC50 at 24 h [1] does the source give for CC1=C[C@@H]2Cc3nc4cc(Cl)ccc4c(NCCCCC(=O)N4CCC(NC(=O)Nc5ccc(OC(F)(F)F)cc5)CC4)c3[C@H](C1)C2 here?
A: > 100 µM

Q: With O=C(Nc1ccc(OC(F)(F)F)cc1)NC1CCN(C(=O)CCNc2c3c(nc4cc(Cl)ccc24)CCCC3)CC1 as the compound, how does the CC50 at 24 h [1] read?
A: 92.8 µM

Q: Which inhibition [2] does the source give for CC(=O)N1CCC(NC(=O)Nc2ccc(OC(F)(F)F)cc2)CC1 here?
A: < 10%

Q: For O=C(Nc1ccc(OC(F)(F)F)cc1)NC1CCN(C(=O)CCCCNc2c3c(nc4cc(Cl)ccc24)CCCC3)CC1, which Activity (Mus musculus [3]) is on record?
A: Active

Q: And the Activity (Mus musculus [4])?
A: Active

Q: And the Activity (Mus musculus [5])?
A: Active

Q: And the Activity (Mus musculus [6])?
A: Active

Q: And the Activity (Mus musculus [7])?
A: Active

Q: What about the Activity (Mus musculus [8]) of the same compound?
A: Active

Q: What about the Activity (Mus musculus [9]) of the same compound?
A: Active

Q: And the Activity (Mus musculus [10])?
A: Active

Q: What about the CC50 at 24 h [1] of the same compound?
A: > 100 µM

Q: What about the Activity (Mus musculus [11]) of the same compound?
A: Active

Q: What about the Activity (Mus musculus [12]) of the same compound?
A: Active

Q: And the Activity (Mus musculus [13])?
A: Active
